High-throughput results deposited in PubChem by Sanford-Burnham Center for Chemical Genomics.
SENP1 FRET inh: blocks the human SENP1 SUMO protease catalytic domain | inhibition, % at 10 µM | 0.21% of 360,000 active | recombinant SENP1 catalytic domain, CyPet-SUMO1-YPet FRET cleavage | AID 624204;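 active = inhibition at least 30% at 10 µM, raw YFP signal under a set limit, fluorescence ratio 0.5 to 1.5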
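Test system: human SENP1 catalytic domain; medium: Tris pH 8 buffer plus EDTA, NaCl, BME, BSA, NP40, catalase; incubation: 50 min reaction at room temperature; technique: FRET, CFP and YFP emission; controls: no-enzyme low control and enzyme-plus-DMSO high control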
CendR NRP1 mod: alters CendR peptide binding to human NRP-1 | inhibition, % at 25 µM | 0.85% of 360,000 active | O14786 | FAM-RPARPAR peptide binding to NRP-1, fluorescence polarization;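 active = inhibition or corrected inhibition above about 18%, plus a signal ratio from 0.5 to 1.5, limit read from the data, passing the limit was not always enough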
Target sequence (O14786 whole entry, looked up): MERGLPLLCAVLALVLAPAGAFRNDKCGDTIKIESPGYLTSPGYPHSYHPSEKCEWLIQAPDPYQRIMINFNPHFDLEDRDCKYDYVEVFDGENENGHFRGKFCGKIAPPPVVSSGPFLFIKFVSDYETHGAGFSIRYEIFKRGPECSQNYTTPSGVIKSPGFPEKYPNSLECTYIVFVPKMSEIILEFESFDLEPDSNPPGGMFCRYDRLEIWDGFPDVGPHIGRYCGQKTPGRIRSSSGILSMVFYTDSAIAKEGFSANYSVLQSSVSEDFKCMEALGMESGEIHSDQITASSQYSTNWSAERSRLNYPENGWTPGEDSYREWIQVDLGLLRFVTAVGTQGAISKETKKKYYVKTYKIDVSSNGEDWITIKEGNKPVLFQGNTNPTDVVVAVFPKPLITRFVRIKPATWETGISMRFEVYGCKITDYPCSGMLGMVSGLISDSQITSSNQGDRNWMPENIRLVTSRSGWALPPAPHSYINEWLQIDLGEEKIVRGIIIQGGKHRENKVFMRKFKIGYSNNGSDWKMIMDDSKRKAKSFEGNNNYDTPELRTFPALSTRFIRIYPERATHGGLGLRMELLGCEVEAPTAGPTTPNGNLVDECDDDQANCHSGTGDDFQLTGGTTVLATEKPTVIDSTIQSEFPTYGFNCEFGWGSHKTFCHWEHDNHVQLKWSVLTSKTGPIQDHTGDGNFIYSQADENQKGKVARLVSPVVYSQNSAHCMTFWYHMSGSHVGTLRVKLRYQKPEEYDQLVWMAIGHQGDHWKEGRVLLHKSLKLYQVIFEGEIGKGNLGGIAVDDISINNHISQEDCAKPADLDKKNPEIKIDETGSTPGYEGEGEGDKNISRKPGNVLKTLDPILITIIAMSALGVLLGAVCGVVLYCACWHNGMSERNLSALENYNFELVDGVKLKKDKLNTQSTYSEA
SENP7 inh: SENP7 protease inhibition; 1.5% of 330,000 active; recombinant SENP7, Z-RLRGG-aminoluciferin luminescence, 40 min; AID 434973; inhibition, % at 5 µM; Q9BQF6;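 active = inhibition above about 50% at the single test dose, limit read from the data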
SENP8 block-1: blocks human SENP8 cleavage of Nedd8 substrate | inhibition, % at 20 µM | recombinant SENP8, Nedd8 substrate fluorescence | 0.64% of 360,000 active | AID 602440 | Q96LD8; in the data active = inhibition mostly above about 40%, no sharp cut-off; inactive = mostly below about 27%
SENP8 block-2: inhibitors of human SENP8 protease | inhibition, % at 10 µM | 1.2% of 330,000 active | purified SENP8, Z-RLRGG-aminoluciferin cleavage, luminescence | Q96LD8; in the data active = inhibition above about 50%
SENP6 inh: blocks the human protease SENP6. 1.8% of 330,000 active. inhibition, % at 10 µM. Recombinant SENP6 catalytic domain, aminoluciferin luminescence;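 active = inhibition above about 50% at the single tested dose, limit read from the data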
SENP8 confirm: confirmation of human SENP8 protease inhibitors; shares compounds with SENP7 inh; Recombinant SENP8, Z-RLRGG-aminoluciferin luminescence, 60 min; inhibition, % at 12.5 µM; 40% of 6,200 active; AID 488912;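 active = mean inhibition across replicates above about 50%, limit read from the data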
SENP6 confirm: human SENP6 inhibition, confirmed | shares compounds with SENP7 inh | recombinant SENP6, Z-RLRGG-aminoluciferin luminescence | inhibition, % at 12.5 µM | 58% of 6,200 active
SENP7 confirm: confirmation of human SENP7 protease inhibitors | shares compounds with SENP7 inh | recombinant SENP7, Z-RLRGG-aminoluciferin luminescence, 40 min | 69% of 6,200 active | inhibition, % at 12.5 µM
Casp3 SENP sel: selectivity test for SENP inhibitors: human caspase-3 inhibition; shares compounds with SENP7 inh; purified caspase-3, Z-DEVD-aminoluciferin luminescence, 60 min; inhibition, % at 12.5 µM; 60% of 6,200 active;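 active = mean inhibition above about 50%, limit read from the data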
SENP luc ctr: luminescence interference (SENP counter-screen); shares compounds with SENP7 inh; Pre-incubated SENP8/Z-RLRGG-aminoluciferin, luciferase luminescence interference; inhibition, % at 12.5 µM; 39% of 6,200 active;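 active = mean inhibition above about 50% when retested at one dose, limit read from the data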
Of the large screens only hits and unclear results are named; the others gave an inactive call (follow-up assays come after a bar, where shown). A selection: hits, their analogues and other compounds. The true share with any hit is near 3.3%.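 The calls were made as follows, unless noted: active = mean inhibition above about 50% in the one-dose retest (limit read from the data); inactive = the rest.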

COc1ccc(NC(=O)C(c2ccccc2)n2c(=O)c(-c3ccco3)nc3ccccc32)cc1 (configuration not stated)	none (no result: SENP7 inh, SENP8 block-2, SENP6 inh)
CN(C)c1ccc(/C=N/NC(=O)C(=O)N2CCCCCC2)cc1	SENP8 block-2 85.9 | SENP8 confirm inactive | SENP6 confirm inactive | SENP7 confirm inactive | Casp3 SENP sel inactive | SENP luc ctr inactive
CC(=O)c1c(O)cc(O)cc1CC(=O)O	none
O=S1(=O)CC(N2CCN(c3ccccn3)CC2)CN1Cc1ccccc1 (configuration not stated)	none (no result: SENP7 inh, SENP8 block-2, SENP6 inh)
O=C(NCc1ccco1)c1ccc(N2CCCCC2)c([N+](=O)[O-])c1	none
CCOc1ccc(N2C(=O)c3cccnc3C2=O)cc1	none
CCOC(=O)/C=C/c1ccc2oc3ccccc3c(=O)c2c1	SENP7 inh 92.0, SENP8 block-2 83.1, SENP6 inh 94.1 | SENP8 confirm inactive | SENP6 confirm inactive | SENP7 confirm 60.0 | Casp3 SENP sel inactive | SENP luc ctr inactive
CCc1ccc(NC(=O)Nc2cccc(OC)c2)cc1	SENP7 inh 56.4, SENP8 block-2 52.7 | SENP8 confirm inactive | SENP6 confirm 50.7 | SENP7 confirm 81.6 | Casp3 SENP sel inactive | SENP luc ctr 58.8
CC(C)C1Oc2ccccc2C(=O)N(CC(=O)c2ccc3c(c2)OCCO3)C1=O (configuration not stated)	SENP7 inh 56 | SENP8 confirm inactive | SENP6 confirm inactive | SENP7 confirm inactive | Casp3 SENP sel inactive | SENP luc ctr inactive
Cc1ccc(CN2C(=O)c3ccccc3C2C(=O)NCC2CCCO2)cc1 (configuration not stated)	none
COc1ccc(-c2nc(-c3ccc(Br)o3)no2)cc1OC	none
CCOC(=O)c1cc(C(=O)Nc2cccc(C)c2)nn1C	SENP7 inh 59 | SENP8 confirm inactive | SENP6 confirm inactive | SENP7 confirm 78 | Casp3 SENP sel 72 | SENP luc ctr 58
COc1ccc(OCCNC(=O)C2(C)CCN2Cc2ccc3ccccc3c2)cc1 (configuration not stated)	none (no result: SENP7 inh, SENP8 block-2, SENP6 inh)
CN(C)c1ccc2c(=O)c3ccccc3oc2n1	none (no result: SENP7 inh, SENP8 block-2, SENP6 inh)
COC(=O)CC1c2ccccc2S(=O)(=O)N1Cc1ccccc1 (configuration not stated)	none
Cc1cc(C)n(C(=O)/C=C/c2cccs2)n1	SENP7 inh 56 | SENP8 confirm inactive | SENP6 confirm inactive | SENP7 confirm inactive | Casp3 SENP sel inactive | SENP luc ctr inactive
CCCc1ccc(OCc2ccc(C(=O)O)o2)c(OC)c1	SENP7 inh 54.0, SENP8 block-2 68.8, SENP6 inh 74.8 | SENP8 confirm 74.2 | SENP6 confirm 73.4 | SENP7 confirm 92.5 | Casp3 SENP sel inactive | SENP luc ctr 82.8
N#Cc1ccsc1NC(=O)CSc1nnnn1-c1ccc(O)cc1	SENP6 inh 52 | SENP8 confirm inactive | SENP6 confirm inactive | SENP7 confirm 61 | Casp3 SENP sel inactive | SENP luc ctr inactive
O=C(N/N=C/c1ccc2c(c1)OCO2)c1ccccn1	SENP7 inh 91.7, SENP8 block-2 70.1, SENP6 inh 79.6 | SENP8 confirm inactive | SENP6 confirm 67.6 | SENP7 confirm 90.0 | Casp3 SENP sel 84.7 | SENP luc ctr inactive
CCOC(=O)c1c(N)sc(C(=O)Nc2ccc3c(c2)OCO3)c1C	SENP7 inh 98, SENP8 block-2 92, SENP6 inh 97 | SENP8 confirm inactive | SENP6 confirm 98 | SENP7 confirm 103 | Casp3 SENP sel 96 | SENP luc ctr 96
O=C(NCCc1ccccc1)C1Cc2c(-c3ccc4c(c3)OCO4)ccnc2O1 (configuration not stated)	none (no result: SENP7 inh, SENP8 block-2, SENP6 inh)
Cc1ccc(-n2c(SCC(=O)N3CCOCC3)nc(O)c(Cc3ccccc3)c2=O)cc1	none
C=C(C)[C@@H]1CCC2(C(=O)O)CC[C@]3(C)[C@H](CC[C@@H]4[C@@]5(C)CCC(=O)C(C)(C)[C@@H]5CC[C@]43C)[C@@H]12 (some centres not stated)	none
O=C(Nc1cccc(O)c1)c1noc2c1CCCCC2	SENP7 inh 94.6, SENP8 block-2 92.1, SENP6 inh 96.2 | SENP8 confirm 95.6 | SENP6 confirm 95.9 | SENP7 confirm 102.2 | Casp3 SENP sel 95.9 | SENP luc ctr 92.6
COc1ccc(C(=O)OCC(=O)c2ccc(Br)s2)c(OC)c1	none
CCCNC(=O)c1ccc(-c2nc3ccccc3s2)s1	SENP7 inh 87, SENP8 block-2 84, SENP6 inh 89 | SENP8 confirm inactive | SENP6 confirm 86 | SENP7 confirm 99 | Casp3 SENP sel 55 | SENP luc ctr inactive
COc1ccc2ccccc2c1C=NN1CCCCC1	none (no result: SENP7 inh, SENP8 block-2, SENP6 inh)
O=[N+]([O-])c1ccccc1N/N=C/c1ccc2c(c1)OCO2	SENP7 inh 96.4, SENP8 block-2 82.1 | SENP8 confirm inactive | SENP6 confirm inactive | SENP7 confirm inactive | Casp3 SENP sel inactive | SENP luc ctr inactive
O=C(Nc1ncccc1Cl)c1cc2ccccc2o1	SENP7 inh 64.1, SENP6 inh 62.5 | SENP8 confirm 68.3 | SENP6 confirm 73.3 | SENP7 confirm 92.0 | Casp3 SENP sel 82.9 | SENP luc ctr inactive
CCOC(=O)[C@]12CCCC=C1N(Cc1cccc3ccccc13)C(=O)[C@H](CC(=O)NCCCN1CCCC1=O)C2	none (no result: SENP7 inh, SENP8 block-2, SENP6 inh)
COc1ccc(CCN2CC(C(=O)Nc3nccs3)CC2=O)cc1OC (configuration not stated)	none
Cn1sc(NC(=O)c2ccccc2Cl)nc1=O	none
CCOC(=O)c1cnc(-c2ccccc2)nc1N	SENP7 inh 51, SENP6 inh 69 | SENP8 confirm 53 | SENP6 confirm 54 | SENP7 confirm 81 | Casp3 SENP sel 70 | SENP luc ctr 52
O=C(Nc1sc2c(c1C(=O)O)CCCCC2)c1ccccc1	SENP7 inh 83, SENP8 block-2 95, SENP6 inh 99 | SENP8 confirm 97 | SENP6 confirm 100 | SENP7 confirm 103 | Casp3 SENP sel 98 | SENP luc ctr 98
O=c1c2ccccc2nc2oc3ccccc3n12	SENP7 inh 80, SENP8 block-2 74, SENP6 inh 88 | SENP8 confirm inactive | SENP6 confirm inactive | SENP7 confirm 70 | Casp3 SENP sel 82 | SENP luc ctr inactive
